According to ChEMBL document CHEMBL5230171, “Expanding the structure-activity relationships of alkynyl diphenylurea scaffold as promising antibacterial agents” (RSC Med Chem, 2023):
≈ marks a conversion by molar mass, not a printed value. Calls of active or inactive are those of the source. The calls are words filed in the database; no cut-off is given here.

What was measured:
Staphylococcus aureus [1] = test: Antibacterial activity against vancomycin resistant Staphylococcus aureus 12 assessed as inhibition of bacterial growth at 0.5 ug/ml incubated for 18 to 20 hrs by CLSI protocol based broth microdilution method; format: functional, organism-based; details: dose 0.5 µg/ml, time 18-20 hrs
Staphylococcus aureus [2] = test: Antibacterial activity against vancomycin resistant Staphylococcus aureus 10 assessed as inhibition of bacterial growth at 0.5 ug/ml incubated for 18 to 20 hrs by CLSI protocol based broth microdilution method; format: functional, organism-based; details: dose 0.5 µg/ml, time 18-20 hrs
Staphylococcus aureus [3] = test: Antibacterial activity against methicillin sensitive Staphylococcus aureus 6538 assessed as inhibition of bacterial growth at 0.5 ug/ml incubated for 18 to 20 hrs by CLSI protocol based broth microdilution method; format: functional, organism-based; details: dose 0.5 µg/ml, time 18-20 hrs
Summary of the method: (§1)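 Staphylococcal and E. coli strains were diluted from a 0.5 McFarland suspension in cation-adjusted Mueller Hinton broth to ~5 × 10^5 CFU mL−1. They were incubated with serial dilutions of test agent in broth microdilution, and the MIC was recorded.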

Staphylococcus aureus [4] = test: Antibacterial activity against vancomycin resistant Staphylococcus aureus 9 assessed as inhibition of bacterial growth at 0.5 ug/ml incubated for 18 to 20 hrs by CLSI protocol based broth microdilution method; format: functional, organism-based; details: dose 0.5 µg/ml, time 18-20 hrs
Staphylococcus aureus [5] = test: Antibacterial activity against methicillin resistant Staphylococcus aureus 384 assessed as inhibition of bacterial growth at 0.5 ug/ml incubated for 18 to 20 hrs by CLSI protocol based broth microdilution method; format: functional, organism-based; details: dose 0.5 µg/ml, time 18-20 hrs
Staphylococcus aureus [6] = test: Antibacterial activity against methicillin sensitive Staphylococcus aureus 107 assessed as inhibition of bacterial growth at 0.5 ug/ml incubated for 18 to 20 hrs by CLSI protocol based broth microdilution method; format: functional, organism-based; details: dose 0.5 µg/ml, time 18-20 hrs; summary of the method: as §1
Staphylococcus aureus [7] = test: Antibacterial activity against methicillin resistant Staphylococcus aureus 385 assessed as inhibition of bacterial growth at 0.5 ug/ml incubated for 18 to 20 hrs by CLSI protocol based broth microdilution method; format: functional, organism-based; details: dose 0.5 µg/ml, time 18-20 hrs
Staphylococcus aureus [8] = test: Antibacterial activity against methicillin resistant Staphylococcus aureus 119 assessed as inhibition of bacterial growth at 0.5 ug/ml incubated for 18 to 20 hrs by CLSI protocol based broth microdilution method; format: functional, organism-based; details: dose 0.5 µg/ml, time 18-20 hrs
Staphylococcus aureus [9] = test: Antibacterial activity against methicillin resistant Staphylococcus aureus 386 assessed as inhibition of bacterial growth at 0.5 ug/ml incubated for 18 to 20 hrs by CLSI protocol based broth microdilution method; format: functional, organism-based; details: dose 0.5 µg/ml, time 18-20 hrs
Staphylococcus aureus [10] = test: Antibacterial activity against methicillin resistant Staphylococcus aureus 123 assessed as inhibition of bacterial growth at 0.5 ug/ml incubated for 18 to 20 hrs by CLSI protocol based broth microdilution method; format: functional, organism-based; details: dose 0.5 µg/ml, time 18-20 hrs
[11] = Cytotoxicity against human HaCaT cells assessed as tolerance by measuring cell viability at 64 ug/ml incubated for 24 hrs by MTS assay relative to control; format: toxicity, cell-based; details: at 64 µg/mL, read-out: Activity
Summary of the method: (§2)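 Vero or HaCaT cells were exposed to 32, 64 and 128 μg mL−1 compound in triplicate for 24 h at 37 °C, 5% CO2, with a DMSO control. MTS was then added for 4 h and OD490 read. Analysis used two-way ANOVA with Dunnett's post hoc test (p < 0.05).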

Staphylococcus aureus [12] = test: Antibacterial activity against methicillin resistant Staphylococcus aureus NRS384 USA300 assessed as inhibition of bacterial growth incubated for 18 to 20 hrs by CLSI protocol based broth microdilution method; format: functional; details: time 18-20 hrs, read-out: MIC
Summary of the method: (§3)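 Broth microdilution against staphylococcal clinical isolates. Each strain was prepared as a 0.5 McFarland suspension and diluted in cation-adjusted Mueller Hinton broth to ~5 × 10^5 CFU mL−1. Serial dilutions of test agents in DMSO stock were incubated with the bacteria, and the MIC was recorded.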

Vero = test: Cytotoxicity against African green monkey Vero cells assessed as reduction in cell viability at 64 ug/ml incubated for 24 hrs by MTS assay; format: toxicity, cell-based; details: chlorocebus sabaeus, dose 64 µg/ml; summary of the method: as §2
Enterococcus faecalis = test: Antibacterial activity against Enterococcus faecalis 51299 assessed as inhibition of bacterial growth incubated for 18 to 20 hrs by CLSI protocol based broth microdilution method; format: functional; details: time 18-20 hrs
Summary of the method: (§4)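 Enterococci and L. monocytogenes were diluted from a 0.5 McFarland suspension in TSB. They were incubated with serial dilutions of test agent in broth microdilution, and the MIC was recorded.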

Staphylococcus aureus [13] = test: Antibacterial activity against vancomycin resistant Staphylococcus aureus 12 assessed as inhibition of bacterial growth incubated for 18 to 20 hrs by CLSI protocol based broth microdilution method; format: functional; details: time 18-20 hrs; summary of the method: as §3
[14] = tested on: Staphylococcus epidermidis; test: Antibacterial activity against Staphylococcus epidermidis 101 assessed as inhibition of bacterial growth incubated for 18 to 20 hrs by CLSI protocol based broth microdilution method; format: functional; details: time 18-20 hrs; summary of the method: as §1
Staphylococcus aureus [15] = test: Antibacterial activity against methicillin sensitive Staphylococcus aureus 6538 assessed as inhibition of bacterial growth incubated for 18 to 20 hrs by CLSI protocol based broth microdilution method; format: functional; details: time 18-20 hrs; summary of the method: as §3
Staphylococcus aureus [16] = test: Antibacterial activity against methicillin resistant Staphylococcus aureus 384 assessed as inhibition of bacterial growth incubated for 18 to 20 hrs by CLSI protocol based broth microdilution method; format: functional; details: time 18-20 hrs; summary of the method: as §3
Staphylococcus aureus [17] = test: Antibacterial activity against methicillin resistant Staphylococcus aureus 119 assessed as inhibition of bacterial growth incubated for 18 to 20 hrs by CLSI protocol based broth microdilution method; format: functional; details: time 18-20 hrs; summary of the method: as §3
Listeria monocytogenes = test: Antibacterial activity against Listeria monocytogenes 19111 assessed as inhibition of bacterial growth incubated for 18 to 20 hrs by CLSI protocol based broth microdilution method; format: functional; details: time 18-20 hrs; summary of the method: as §4
Streptococcus pyogenes [18] = test: Antibacterial activity against Streptococcus pyogenes MGAS 9882 assessed as inhibition of bacterial growth incubated for 18 to 20 hrs by CLSI protocol based broth microdilution method; format: functional; details: time 18-20 hrs
Summary of the method: (§5)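 Streptococci were diluted from a 0.5 McFarland suspension in cation-adjusted Mueller Hinton broth with 5% lysed horse blood. They were incubated with serial dilutions of test agent in broth microdilution, and the MIC was recorded.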

Staphylococcus aureus [19] = test: Antibacterial activity against methicillin resistant Staphylococcus aureus 386 assessed as inhibition of bacterial growth incubated for 18 to 20 hrs by CLSI protocol based broth microdilution method; format: functional; details: time 18-20 hrs; summary of the method: as §3
Streptococcus pneumoniae [20] = test: Antibacterial activity against Streptococcus pneumoniae 51916 assessed as inhibition of bacterial growth incubated for 18 to 20 hrs by CLSI protocol based broth microdilution method; format: functional; details: time 18-20 hrs; summary of the method: as §5
Staphylococcus aureus [21] = test: Antibacterial activity against vancomycin resistant Staphylococcus aureus 10 assessed as inhibition of bacterial growth incubated for 18 to 20 hrs by CLSI protocol based broth microdilution method; format: functional; details: time 18-20 hrs; summary of the method: as §3
Streptococcus mutans = test: Antibacterial activity against Streptococcus mutans 25175 assessed as inhibition of bacterial growth incubated for 18 to 20 hrs by CLSI protocol based broth microdilution method; format: functional; details: time 18-20 hrs; summary of the method: as §5
Streptococcus pneumoniae [22] = test: Antibacterial activity against Streptococcus pneumoniae 700677 assessed as inhibition of bacterial growth incubated for 18 to 20 hrs by CLSI protocol based broth microdilution method; format: functional; details: time 18-20 hrs; summary of the method: as §5
Streptococcus pyogenes [23] = test: Antibacterial activity against Streptococcus pyogenes MGAS 1882 assessed as inhibition of bacterial growth incubated for 18 to 20 hrs by CLSI protocol based broth microdilution method; format: functional; details: time 18-20 hrs; summary of the method: as §5
Staphylococcus aureus [24] = test: Antibacterial activity against methicillin sensitive Staphylococcus aureus 107 assessed as inhibition of bacterial growth incubated for 18 to 20 hrs by CLSI protocol based broth microdilution method; format: functional; details: time 18-20 hrs; summary of the method: as §3
Staphylococcus aureus [25] = test: Antibacterial activity against methicillin resistant Staphylococcus aureus 385 assessed as inhibition of bacterial growth incubated for 18 to 20 hrs by CLSI protocol based broth microdilution method; format: functional; details: time 18-20 hrs; summary of the method: as §3
Staphylococcus aureus [26] = test: Antibacterial activity against vancomycin resistant Staphylococcus aureus 9 assessed as inhibition of bacterial growth incubated for 18 to 20 hrs by CLSI protocol based broth microdilution method; format: functional; details: time 18-20 hrs; summary of the method: as §3
Staphylococcus aureus [27] = test: Antibacterial activity against methicillin resistant Staphylococcus aureus 123 assessed as inhibition of bacterial growth incubated for 18 to 20 hrs by CLSI protocol based broth microdilution method; format: functional; details: time 18-20 hrs; summary of the method: as §3
Enterococcus faecium = test: Antibacterial activity against Enterococcus faecium 700221 assessed as inhibition of bacterial growth incubated for 18 to 20 hrs by CLSI protocol based broth microdilution method; format: functional; details: time 18-20 hrs; summary of the method: as §4

| Structure (SMILES) | Activity (Staphylococcus aureus [1]) | Activity (Staphylococcus aureus [2]) | Activity (Staphylococcus aureus [3]) | Activity (Staphylococcus aureus [4]) | Activity (Staphylococcus aureus [5]) | Activity (Staphylococcus aureus [6]) | Activity (Staphylococcus aureus [7]) | Activity (Staphylococcus aureus [8]) | Activity (Staphylococcus aureus [9]) | Activity (Staphylococcus aureus [10]) | MIC (Staphylococcus aureus [12]) | Activity (Vero) | also measured |
| --- | --- | --- | --- | --- | --- | --- | --- | --- | --- | --- | --- | --- | --- |
| C/C(=N\NC(=N)N)c1ccc(NC(=O)Nc2ccc(C#CC(O)CC(C)C)cc2)cc1 (centres undefined) | Active | Active | Active | Active | Active | Active | Active | Active | Active | Active |  |  |  |
| CCCCCC#Cc1ccc(NC(=O)Nc2ccc(/C(C)=N/NC(=N)N)cc2)cc1 | Active | Active | Active | Active | Active | Active | Active | Active | Active | Active | 0.5 µg/mL (≈ 1.24 µM) | Non-Toxic | viability at 24 h, 64 ug/ml [11]: 100% |
| C/C(=N\NC(=N)N)c1ccc(NC(=O)Nc2ccc(C#CCC(C)C)cc2)cc1 | Active | Active | Active | Active | Active | Active | Active | Active | Active | Active | 0.5 µg/mL (≈ 1.28 µM) | Non-Toxic | MIC (Enterococcus faecalis): 0.5 µg/mL (≈ 1.28 µM); MIC (Staphylococcus aureus [13]): 0.5 µg/mL (≈ 1.28 µM); MIC [14]: 0.5 µg/mL (≈ 1.28 µM); MIC (Staphylococcus aureus [15]): 0.5 µg/mL (≈ 1.28 µM); MIC (Staphylococcus aureus [16]): 0.5 µg/mL (≈ 1.28 µM); MIC (Staphylococcus aureus [17]): 0.5 µg/mL (≈ 1.28 µM); MIC (Listeria monocytogenes): 0.5 µg/mL (≈ 1.28 µM); MIC (Streptococcus pyogenes [18]): 0.5 µg/mL (≈ 1.28 µM); MIC (Staphylococcus aureus [19]): 0.5 µg/mL (≈ 1.28 µM); MIC (Streptococcus pneumoniae [20]): 0.5 µg/mL (≈ 1.28 µM); MIC (Staphylococcus aureus [21]): 0.5 µg/mL (≈ 1.28 µM); MIC (Streptococcus mutans): 0.5 µg/mL (≈ 1.28 µM); MIC (Streptococcus pneumoniae [22]): 0.5 µg/mL (≈ 1.28 µM); MIC (Streptococcus pyogenes [23]): 0.5 µg/mL (≈ 1.28 µM); MIC (Staphylococcus aureus [24]): 0.5 µg/mL (≈ 1.28 µM); MIC (Staphylococcus aureus [25]): 0.5 µg/mL (≈ 1.28 µM); MIC (Staphylococcus aureus [26]): 0.5 µg/mL (≈ 1.28 µM); MIC (Staphylococcus aureus [27]): 0.5 µg/mL (≈ 1.28 µM); MIC (Enterococcus faecium): 0.5 µg/mL (≈ 1.28 µM) |
